Test [1] deals with T1, S-methylmethionine--homocysteine S-methyltransferase BHMT2 (Homo sapiens) (UniProt Q9H2M3).
T1 sequence (whole entry): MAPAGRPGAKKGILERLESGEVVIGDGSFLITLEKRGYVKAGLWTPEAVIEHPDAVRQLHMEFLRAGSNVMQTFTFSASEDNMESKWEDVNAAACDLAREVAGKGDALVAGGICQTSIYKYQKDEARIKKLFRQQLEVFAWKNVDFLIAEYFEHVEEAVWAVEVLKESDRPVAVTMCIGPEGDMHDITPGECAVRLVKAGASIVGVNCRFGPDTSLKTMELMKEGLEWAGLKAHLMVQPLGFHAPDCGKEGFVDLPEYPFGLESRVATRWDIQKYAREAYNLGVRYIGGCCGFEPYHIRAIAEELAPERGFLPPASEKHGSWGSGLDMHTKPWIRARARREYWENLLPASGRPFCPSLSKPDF
Put plainly: Inhibition of recombinant human BHMT2 expressed in Escherichia coli […] at 20 uM. The method, boiled down:
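BHMT-2 copurified with BHMT, 0.2–1 μM total protein. Reaction: 0.25 mM SMM (0.3 μCi), 2.5 mM D,L-Hcy, 0.2 mM ZnCl2, 0.1% β-mercaptoethanol, 50 mM Tris/HCl pH 7.5, 60 min at 37 °C. Methanol stop, product isolated on Dowex 1×4. Percent inhibition at 20 μM, tetraplicates, means ± SEM.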

Test [2] concerns the target T2, Betaine--homocysteine S-methyltransferase 1 (Homo sapiens) (UniProt Q93088).
T2 sequence (whole entry): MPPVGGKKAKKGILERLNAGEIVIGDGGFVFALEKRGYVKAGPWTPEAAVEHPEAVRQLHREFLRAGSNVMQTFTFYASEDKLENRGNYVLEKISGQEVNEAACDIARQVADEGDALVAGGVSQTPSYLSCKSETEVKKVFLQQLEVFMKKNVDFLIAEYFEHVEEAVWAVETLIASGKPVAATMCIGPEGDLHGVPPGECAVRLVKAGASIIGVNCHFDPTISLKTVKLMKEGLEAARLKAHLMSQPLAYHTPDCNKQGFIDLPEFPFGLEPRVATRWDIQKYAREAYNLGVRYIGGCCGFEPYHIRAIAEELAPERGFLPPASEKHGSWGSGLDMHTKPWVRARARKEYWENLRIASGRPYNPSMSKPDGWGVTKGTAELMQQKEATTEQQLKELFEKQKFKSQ
Put plainly: Inhibition of recombinant human BHMT expressed in Escherichia coli […] at 20 uM. The essentials: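 Human BHMT at 0.2 or 0.4 μM in 0.5 mL. 30 min at 37 °C, blanks without enzyme subtracted. Percent inhibition at 20 μM inhibitor in tetraplicates, means ± SEM.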

Test [3] has as its target T3, S-methylmethionine--homocysteine S-methyltransferase BHMT2 (Homo sapiens, UniProt Q9H2M3).
T3 sequence (Q9H2M3 whole entry): T1 sequence (whole entry)
Put plainly: Competitive inhibition of recombinant human BHMT2 expressed in Escherichia coli […] by Dixon plot method in presence of D,L-homocysteine. The settings on record: read-out: Ki(app). The method, boiled down:
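BHMT-2 copurified with BHMT on chitin affinity. 0.2 mL reaction: 0.25 mM SMM (0.3 μCi), 0.2 mM ZnCl2, 0.1% β-mercaptoethanol, 50 mM Tris/HCl pH 7.5. D,L-Hcy varied 75–250 μM, inhibitor 0–300 nM. 60 min at 37 °C, methanol stop, Dowex 1×4 column. Triplicates, four separate measurements. Kiapp read from line intersection.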

In test [4] the target is T4, Betaine--homocysteine S-methyltransferase 1 (Homo sapiens, UniProt Q93088).
T4 sequence (Q93088 whole entry): T2 sequence (whole entry)
Put plainly: Inhibition of recombinant human BHMT expressed in Escherichia coli […]. The method, boiled down: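 Human BHMT at 0.2 or 0.4 μM in 0.5 mL. Mix: 2 mM 14C-betaine (0.15 μCi), 1 mM fresh D,L-Hcy, 50 mM Tris/HCl pH 7.5, 0.07% β-mercaptoethanol. 30 min at 37 °C, ice-water stop, no-enzyme blank subtracted. At least nine inhibitor concentrations, duplicates. IC50 by nonlinear regression, ±SEM from three independent runs.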

The target of test [5] is T3, S-methylmethionine--homocysteine S-methyltransferase BHMT2. The experiment in a line: Inhibition of recombinant human BHMT2 expressed in Escherichia coli […]. The essentials: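 BHMT-2 stabilized by copurification with BHMT, 0.2–1 μM total protein. 0.2 mL: 0.25 mM radiolabeled SMM (0.3 μCi), 2.5 mM D,L-Hcy, 0.2 mM ZnCl2, 0.1% β-mercaptoethanol, 50 mM Tris/HCl pH 7.5. 60 min at 37 °C, Dowex separation. At least nine inhibitor concentrations in duplicate. IC50 by nonlinear regression, ±SEM of three independent runs.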

The structures appear in SMILES notation. Calls of active or inactive are those of the source. No cut-off for these calls is given here. Bounds are passed on as bounds.

Turning to `NC(CCSCCCCC(=O)O)C(=O)O` (stereo not given), the inhibition entry in test [1] is “inactive”. Further, the inhibition entry in test [2] was “Active”.

Take `N[C@@H](CCSCCSCC[C@H](N)C(=O)O)C(=O)O`: the inhibition in test [1] was determined as 60%.

For the molecule `N[C@@H](CCSCSCC[C@H](N)C(=O)O)C(=O)O`, in test [1], the inhibition result was “inactive”.

In the case of `CC(CCSCC[C@H](N)C(=O)O)CCC(N)C(=O)O` (mixture of isomers), the inhibition in test [1] is greater than 90%; in test [2] it was 28%. The Ki in test [3] worked out at 0.077 µM. Further, the IC50 in test [4] worked out at 76.6 µM; in test [5], 3.6 µM.

With `CC(C)(CCSCC[C@H](N)C(=O)O)CCC(N)C(=O)O` (mixture of isomers), the inhibition entry in test [2] was “Active”.

One may read the inhibition as the share of the control response that was lost under treatment. For orientation: IC50 means the concentration that gives 50% inhibition.

Values taken from ChEMBL document CHEMBL2163269, “Double-headed sulfur-linked amino acids as first inhibitors for betaine-homocysteine S-methyltransferase 2” (J Med Chem, 2012).
